Data from ChEMBL document CHEMBL1671794, “Synthesis and SAR studies on azetidine-containing dipeptides as HCMV inhibitors” (Bioorg Med Chem, 2011).
The source made the active and inactive calls. The rule behind the calls is not given here.

Key:
[1] = Cytotoxicity against HELF cells assessed as after 3 days by Coulter counting analysis; type: cell-based; settings: human; for MCC at 72 h / CC50 at 72 h: HELF cells; for CC50: helf, 72 h
Summary of the method: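 HEL cells were seeded at 5 × 10^3 cells/well and allowed to grow for 24 h before compound dilutions were added. After 3 days at 37 °C, cells were counted with a Coulter Counter.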

Human betaherpesvirus 5 = assay: Antiviral activity against human cytomegalovirus infected in HELF assessed as decrease in plaque formation after 7 days by microscopy; type: functional, organism-based; settings: Human betaherpesvirus 5, HELF, 168 h
Summary of the method: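 Confluent HEL fibroblasts were infected with HCMV Davis strain at 100 PFU per well. After 2 h, residual virus was removed and compound-containing medium was added in duplicate. Cells were incubated for 7 days at 37 °C, then ethanol-fixed and Giemsa-stained, and cytopathogenicity was scored microscopically.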

Human alphaherpesvirus 3 [2] = assay: Antiviral activity against Thymidine kinase-deficient Varicella-zoster virus 07-1 infected in HELF assessed as virus-induced cytopathogenicity after 5 days by microscopy; type: functional, organism-based; settings: Human alphaherpesvirus 3, 07-1, HELF, 120 h
Human alphaherpesvirus 3 [3] = assay: Antiviral activity against Thymidine kinase-positive Varicella-zoster virus Oka infected in HELF assessed as virus-induced cytopathogenicity after 5 days by microscopy; type: functional; settings: Human alphaherpesvirus 3, strain Oka vaccine, 120 h
Human alphaherpesvirus 1 = assay: Antiviral activity against Human herpesvirus 1 strain KOS infected in HELF assessed as virus-induced cytopathogenicity at 20 to 100 uM after 4 days by microscopy; type: functional, organism-based
Summary of the method: (§1)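 Confluent cell monolayers were inoculated with 100 CCID50 of virus. After 1 h of adsorption, residual virus was removed and cultures were incubated with fivefold serial compound dilutions. Cytopathicity was scored microscopically once it was complete in the untreated infected controls.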

Influenza A virus [4] = assay: Antiviral activity against Influenza A virus H3N2 infected in MDCK assessed as virus-induced cytopathogenicity at 20 to 100 uM after 4 days by microscopy; type: functional, organism-based
Summary of the method: (§2)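 Near-confluent MDCK (influenza) or confluent HEL monolayers were inoculated with 100 CCID50 of virus. After 1-h adsorption, residual virus was removed, and cells were incubated with fivefold serial dilutions of compound. Cytopathicity was scored microscopically once untreated infected controls reached complete CPE. Minimal cytotoxic concentration was read as microscopically visible alteration of cell morphology.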

Human alphaherpesvirus 2 = assay: Antiviral activity against Human herpesvirus 2 strain G infected in HELF assessed as virus-induced cytopathogenicity at 20 to 100 uM after 4 days by microscopy; type: functional, organism-based; summary of the method: as §1
Influenza A virus [5] = assay: Antiviral activity against Influenza A virus infected in MDCK assessed as virus-induced cytopathogenicity at 20 to 100 uM after 4 days by microscopy; type: functional, organism-based; summary of the method: as §2
[6] = test system: Mammalian orthoreovirus 1; assay: Antiviral activity against reovirus-1 infected in african green monkey Vero cells assessed as virus-induced cytopathogenicity at 20 to 100 uM after 4 days by microscopy; type: functional, organism-based; summary of the method: as §1
Human respirovirus 3 = assay: Antiviral activity against parainfluenza-3 infected in african green monkey Vero cells assessed as virus-induced cytopathogenicity at 20 to 100 uM after 4 days by microscopy; type: functional, organism-based; summary of the method: as §1
Sindbis virus = assay: Antiviral activity against Sindbis virus infected in african green monkey Vero cells assessed as virus-induced cytopathogenicity at 20 to 100 uM after 4 days by microscopy; type: functional, organism-based; summary of the method: as §1
Influenza A virus [7] = assay: Antiviral activity against Influenza A virus H1N1 infected in MDCK assessed as virus-induced cytopathogenicity at 20 to 100 uM after 4 days by microscopy; type: functional, organism-based; summary of the method: as §2
[8] = test system: Vesicular stomatitis virus; assay: Antiviral activity against Vesicular stomatitis virus infected in HELF assessed as virus-induced cytopathogenicity at 20 to 100 uM after 4 days by microscopy; type: functional, organism-based; summary of the method: as §2
Coxsackievirus B4 = assay: Antiviral activity against coxsackievirus B4 infected in african green monkey Vero cells assessed as virus-induced cytopathogenicity at 20 to 100 uM after 4 days by microscopy; type: functional, organism-based; summary of the method: as §1
Feline coronavirus = assay: Antiviral activity against Feline coronavirus infected in CrFK assessed as virus-induced cytopathogenicity at 20 to 100 uM after 4 days by microscopy; type: functional, organism-based; summary of the method: as §1

SMILES	MCC at 72 h [1]	CC50 [1]	EC50 (Human betaherpesvirus 5)	other results
C[C@H](NC(=O)[C@H](Cc1ccccc1)NC(=O)OCc1ccccc1)C(=O)NC(C)(C)C	> 100 µM	> 100 µM	> 100 µM	
NC(=O)[C@H](Cc1ccccc1)NC(=O)[C@@]1(Cc2ccccc2)CCN1C(=O)OCc1ccccc1	100 µM	37 µM	> 20 µM	
C[C@@H](NC(=O)[C@@]1(Cc2ccccc2)CCN1C(=O)OCc1ccccc1)C(N)=O	> 100 µM	> 100 µM	> 100 µM	
C[C@H](NC(=O)[C@]1(Cc2ccccc2)CCN1C(=O)NCc1ccccc1)C(N)=O	> 100 µM	> 100 µM	> 100 µM	
C[C@H](NC(=O)[C@]1(Cc2ccccc2)CCN1C(=O)OCc1ccc([N+](=O)[O-])cc1)C(N)=O	100 µM		> 20 µM	CC50 at 72 h [1]: > 100 µM; IC50 (Human alphaherpesvirus 3 [2]): 67 µM; IC50 (Human alphaherpesvirus 3 [3]): > 100 µM
C[C@H](NC(=O)[C@]1(Cc2ccccc2)CCN1C(=O)OCc1ccccc1Cl)C(N)=O	> 100 µM	> 100 µM	> 20 µM	
C[C@H](NC(=O)[C@]1(Cc2ccccc2)CCN1C(=O)CCc1ccccc1)C(N)=O	100 µM		> 100 µM	CC50 at 72 h [1]: > 100 µM
CC(C)C[C@H](NC(=O)[C@]1(Cc2ccccc2)CCN1C(=O)OCc1ccccc1)C(N)=O	100 µM	50 µM	> 20 µM	
C[C@H](NC(=O)[C@@]1(Cc2ccccc2)CCN1C(=O)OCc1ccccc1)C(=O)NC(C)(C)C (mixture of isomers)	> 100 µM	> 100 µM	49 µM	IC50 (Human alphaherpesvirus 3 [2]): 60 µM; IC50 (Human alphaherpesvirus 3 [3]): 63 µM
C[C@H](NC(=O)[C@]1(Cc2ccccc2)CCN1C(=O)N[C@@H](C)c1ccccc1)C(N)=O	> 100 µM	> 100 µM	> 100 µM	
C[C@H](NC(=O)[C@]1(Cc2ccccc2)CCN1C(=O)OCc1ccccc1)C(N)=O	> 50 µM	50 µM	32 µM	
C[C@H](NC(=O)[C@]1(Cc2ccccc2)CCN1C(=O)OCc1ccccc1)C(=O)NC1CCCCC1	> 100 µM	> 100 µM	> 100 µM	
C[C@H](NC(=O)[C@]1(Cc2ccccc2)CCN1C(=O)Oc1ccccc1)C(N)=O	> 100 µM	> 100 µM	> 20 µM	IC50 (Human alphaherpesvirus 3 [2]): 858 µM; IC50 (Human alphaherpesvirus 3 [3]): 69 µM
NC(=O)[C@H](Cc1ccccc1)NC(=O)[C@]1(Cc2ccccc2)CCN1C(=O)OCc1ccccc1	100 µM	33 µM	> 20 µM	
Nc1nc2c(ncn2COCCO)c(=O)[nH]1 [ACYCLOVIR]	> 1780 µM	> 1780 µM		
C[C@H](NC(=O)[C@]1(Cc2ccccc2)CCN1C(=O)Oc1cccc2ccccc12)C(N)=O	> 100 µM	> 100 µM	45 µM	IC50 (Human alphaherpesvirus 3 [2]): 47.7 µM; IC50 (Human alphaherpesvirus 3 [3]): 47.7 µM
C[C@H](NC(=O)[C@@]1(Cc2ccccc2)CCN1C(=O)OCc1ccccc1)C(=O)NC1CCCCC1	100 µM	46 µM	> 20 µM	

SMILES	MCC at 72 h [1]	CC50 [1]	EC50 (Human betaherpesvirus 5)	other results
C[C@@H](NC(=O)[C@]1(Cc2ccccc2)CCN1C(=O)OCc1ccccc1)C(N)=O	> 100 µM	36 µM	63 µM	
C[C@H](NC(=O)[C@]1(Cc2ccccc2)CCN1C(=O)OCC1c2ccccc2-c2ccccc21)C(N)=O	20 µM	14 µM	> 4 µM	Activity (Human alphaherpesvirus 1): inactive; Activity (Influenza A virus [4]): inactive; Activity (Human alphaherpesvirus 2): inactive; Activity (Influenza A virus [5]): inactive; Activity [6]: inactive; Activity (Human respirovirus 3): inactive; Activity (Sindbis virus): inactive; Activity (Influenza A virus [7]): inactive; Activity [8]: inactive; Activity (Coxsackievirus B4): inactive; Activity (Feline coronavirus): inactive
CC(C)[C@H](NC(=O)[C@]1(Cc2ccccc2)CCN1C(=O)OCc1ccccc1)C(N)=O	> 100 µM	100 µM		
C[C@H](NC(=O)[C@]1(Cc2ccccc2)CCN1C(=O)OCc1ccccc1)C(=O)NCc1ccccc1	100 µM		> 20 µM	
CC(C)CNC(=O)[C@H](C)NC(=O)[C@@]1(Cc2ccccc2)CCN1C(=O)OCc1ccccc1	> 100 µM		> 100 µM	
C[C@H](NC(=O)[C@@]1(Cc2ccccc2)CCN1C(=O)OCc1ccccc1)C(=O)NCc1ccccc1 (racemic)	≥ 20 µM	42 µM	> 4 µM	
CC(C)CNC(=O)[C@H](C)NC(=O)[C@]1(Cc2ccccc2)CCN1C(=O)OCc1ccccc1	> 100 µM	> 100 µM	63 µM	IC50 (Human alphaherpesvirus 3 [2]): 64.8 µM; IC50 (Human alphaherpesvirus 3 [3]): > 100 µM
Nc1nc(O)c2ncn(COC(CO)CO)c2n1 [GANCICLOVIR]	≥ 1580 µM	580 µM	7 µM	
C[C@H](NC(=O)[C@]1(Cc2ccccc2)CCN1S(=O)(=O)c1ccc2ccccc2c1)C(N)=O	> 100 µM	> 100 µM	> 100 µM	IC50 (Human alphaherpesvirus 3 [2]): 76.5 µM; IC50 (Human alphaherpesvirus 3 [3]): > 100 µM
C[C@H](NC(=O)[C@]1(Cc2ccccc2)CCN1C(=O)OCc1ccccc1)C(=O)N(C)C	> 100 µM	> 100 µM	> 100 µM	
C[C@H](NC(=O)[C@@]1(Cc2ccccc2)CCN1C(=O)OCc1ccccc1)C(=O)N(C)C	> 100 µM		> 100 µM	
CC(C)C[C@H](NC(=O)[C@@]1(Cc2ccccc2)CCN1C(=O)OCc1ccccc1)C(N)=O	> 100 µM	66 µM	45 µM	
C[C@H](NC(=O)[C@H](Cc1ccccc1)NC(=O)OCc1ccccc1)C(N)=O	> 100 µM	> 100 µM	> 100 µM	
CC(C)[C@H](NC(=O)[C@@]1(Cc2ccccc2)CCN1C(=O)OCc1ccccc1)C(N)=O	> 100 µM	85 µM	> 100 µM	
NC(=O)[C@H](CCC(=O)O)NC(=O)C1(Cc2ccccc2)CCN1C(=O)OCc1ccccc1 (mixture of isomers)	> 100 µM	> 100 µM	> 100 µM	
NCCCC[C@H](NC(=O)C1(Cc2ccccc2)CCN1C(=O)OCc1ccccc1)C(N)=O (mixture of isomers)	> 100 µM	> 100 µM	> 100 µM	
C[C@H](NC(=O)[C@]1(Cc2ccccc2)CCN1C(=O)OCc1ccccc1)C(=O)NC(C)(C)C	> 100 µM		45 µM	IC50 (Human alphaherpesvirus 3 [2]): 62.5 µM
